Test results from article PMC11164094 (International Journal of Nanomedicine, 2024).
Converted amounts (≈) assume the structure as drawn.

Columns and labels:
HUA mice = experiment: In vivo anti-hyperuricemia study; set-up: species or system KM mice; details: for serum UA level vs HUA group: gavage once daily, 5 mg/kg FEB, 10 mg/kg OBB, 1, 2, 4 mg/kg OBB-HP-β-CD SDDS
Summary of the method: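 KM mice (male, 20 ± 2 g, 4 weeks, SPF) were acclimatised ≥7 days at 24 ± 1°C, n = 10/group. Hyperuricemia was induced daily for 10 days with PO 300 mg/kg i.p. plus HX 300 mg/kg oral. Test compound was gavaged 1 h post-challenge, once daily for 7 days. Kidneys were taken 1 h after the last dose, fixed 24 h in 4% PFA, paraffin-embedded, sectioned at 4 μm, H&E-stained and blind-scored at 200× (n = 3).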

[1] = Solubility test of OBB in different dissolution media and excipient solutions; assay type: physicochemical; details: for Solubility: 25°C, shaken 24 h
Summary of the method: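 Excess test compound was added to each medium, with solid excipients made up as 25 mg/mL aqueous solutions. Samples were shaken at 90 rpm and 25°C for 24 h to reach equilibrium. They were then centrifuged (9000 ×g, 20 min), and the supernatant was filtered (0.22 µm), diluted and quantified by HPLC. HPLC used a C18 column with methanol-water 70:30 and 0.1% formic acid, isocratic at 1.0 mL/min, 30°C.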

[2] = Pharmacokinetic study in rats; assay type: in vivo; details: male, Sprague Dawley, rat, blood, oral, 50 mg/kg
Summary of the method: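 Male Sprague Dawley rats (200–240 g) were fasted overnight with free water and dosed in groups of 6. Dose was 50 mg/kg test compound, given p.o. as raw material or as HP-β-CD supersaturated formulation, or i.v. as formulation. Heparinized orbital blood was drawn at 0.083–24 h. Acetonitrile protein precipitation with piperine internal standard; centrifuged 2000 ×g, 10 min; residue redissolved in methanol, filtered; HPLC.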

[3] = Appearance and solubility of prepared samples in water; assay type: physicochemical
[4] = previous study; cited from earlier work
[5] = previous study; cited from earlier work; remark: listed apart in the source

Compound	renal histopathological damage (H&E) vs HUA group (HUA mice)	serum UA level vs HUA group (HUA mice)	solubility at 24 h ([1]; artificial gastric fluid) [µg/mL]	Solubility ([1]; artificial intestinal fluid)	Solubility ([1]; water)	bioavailability [2] [%]	appearance after addition of water and sufficient stirring [3]	anti-hyperuricemic activity [4]	safety profile [5]
Cc1nc(-c2ccc(OCC(C)C)c(C#N)c2)sc1C(=O)O [FEB, febuxostat, reference compound]	effectively ameliorated	significantly decreased							
COc1ccc2cc3n(c(=O)c2c1OC)CCc1cc2c(cc1-3)OCO2 [OBB, Oxyberberine]	effectively ameliorated	significantly decreased	~0.32 (≈ 0.911 µM)	completely insoluble	completely insoluble	1.55	remained cloudy	comparable to the first-line agent febuxostat	favorable safety profile
